Laboratory results: ChEMBL document CHEMBL3352504, “New series of monoamidoxime derivatives displaying versatile antiparasitic activity” (Eur J Med Chem, 2014)

Assays:
Leishmania donovani = test: Antileishmanial activity Leishmania donovani MHOM/IN/00/DEVI promastigotes incubated for 72 hrs by MTT assay; type: functional, organism-based
Summary of the method: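 Promastigotes of strain MHOM/IN/00/DEVI were exposed to compounds alongside amphotericin B and pentamidine reference drugs under identical conditions. IC50 was determined from three independent experiments, each run in duplicate, and reported as mean ± SD.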

[1] = Cytotoxicity against human HepG2 cells incubated for 72 hrs by MTT assay; type: cell-based
Summary of the method: (§1)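 Cytotoxicity was measured by MTT in mouse J774A.1 macrophages and human HepG2 hepatocyte-derived cells, with doxorubicin as the cytotoxic reference. The 50% cytotoxic concentration (CC50) came from three independent experiments in duplicate, reported as mean ± SD.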

[2] = Selectivity index, ratio of CC50 for human HepG2 cells to IC50 for chloroquine, pyrimethamine and proguanil-resistant Plasmodium falciparum K1; type: functional
Summary of the method: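 SI = HepG2 CC50 / PfK1 IC50. CC50 was from an MTT assay on human HepG2 cells, and IC50 from the SYBR Green I fluorescence assay on P. falciparum K1. Each assay was three independent experiments in duplicate.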

[3] = Cytotoxicity against mouse J774A1 cells incubated for 72 hrs by MTT assay; type: cell-based, J774.A1; summary of the method: as §1
Plasmodium falciparum = test: Antiplasmodial activity against chloroquine, pyrimethamine and proguanil-resistant Plasmodium falciparum K1 infected in human erythrocytes assessed as reduction in Parasitemia incubated for 72 hrs by SYBR Green I fluorescence-based method; type: functional, organism-based; details: K1, 72 h
Summary of the method: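 Multidrug-resistant P. falciparum K1 was tested in vitro with a SYBR Green I fluorescence-based read-out. IC50 was calculated from three independent experiments, each run in duplicate, and reported as mean ± SD.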

[4] = Selectivity index, ratio of CC50 for mouse J774A1 cells to IC50 for Leishmania donovani MHOM/IN/00/DEVI promastigotes; type: functional, J774.A1
Summary of the method: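 SI was calculated as J774A.1 macrophage CC50 (MTT) divided by L. donovani promastigote IC50. Both inputs were means of three independent experiments run in duplicate.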

Cc1ccc(-c2ccc(C3(C)CC(S(=O)(=O)c4ccc(F)cc4)=C(c4ccc(/C(N)=N\O)cc4)O3)cc2)cc1 (configuration not stated)
IC50 (Leishmania donovani): 11.8 µM
CC50 at 72 h [1]: 13.7 µM
Ratio CC50/IC50 [2]: <1.4
CC50 at 72 h [3]: 7.91 µM
IC50 (Plasmodium falciparum): > 10 µM
Ratio CC50/IC50 [4]: 0.7

CC1(c2ccc(Cl)cc2)CC(S(=O)(=O)c2ccc(F)cc2)=C(c2ccc(/C(N)=N\O)cc2)O1 (configuration not stated)
IC50 (Leishmania donovani): 48.4 µM
CC50 at 72 h [1]: 61.4 µM
Ratio CC50/IC50 [2]: <6.1
CC50 at 72 h [3]: 31.5 µM
IC50 (Plasmodium falciparum): > 10 µM
Ratio CC50/IC50 [4]: 0.7

N/C(=N/O)c1ccc(C2=C(S(=O)(=O)c3ccc(F)cc3)CC(c3ccccc3)(c3ccccc3)O2)cc1
IC50 (Leishmania donovani): 15.7 µM
CC50 at 72 h [1]: 19.2 µM
Ratio CC50/IC50 [2]: 4.9
CC50 at 72 h [3]: 10.2 µM
IC50 (Plasmodium falciparum): 3.9 µM
Ratio CC50/IC50 [4]: 0.7

COc1cc(-c2ccc(C3(C)CC(S(=O)(=O)c4ccc(F)cc4)=C(c4ccc(/C(N)=N\O)cc4)O3)cc2)cc(OC)c1OC (configuration not stated)
IC50 (Leishmania donovani): > 25 µM
CC50 at 72 h [1]: > 50 µM
Ratio CC50/IC50 [2]: >9.9
CC50 at 72 h [3]: 5.22 µM
IC50 (Plasmodium falciparum): 5.03 µM
Ratio CC50/IC50 [4]: <0.2

CC1(c2ccc(-c3ccncc3)cc2)CC(S(=O)(=O)c2ccc(F)cc2)=C(c2ccc(/C(N)=N\O)cc2)O1 (configuration not stated)
IC50 (Leishmania donovani): 28 µM
CC50 at 72 h [1]: 30.3 µM
Ratio CC50/IC50 [2]: 9.5
CC50 at 72 h [3]: 6.75 µM
IC50 (Plasmodium falciparum): 3.2 µM
Ratio CC50/IC50 [4]: 0.2

CC1(c2ccc(-c3ccc(/C(N)=N\O)cc3)cc2)CC(S(=O)(=O)c2ccc(F)cc2)=C(c2ccc(/C(N)=N\O)cc2)O1 (configuration not stated)
IC50 (Leishmania donovani): > 50 µM
CC50 at 72 h [1]: 15.3 µM
Ratio CC50/IC50 [2]: 3.1
CC50 at 72 h [3]: 3.94 µM
IC50 (Plasmodium falciparum): 4.93 µM
Ratio CC50/IC50 [4]: <0.08

CC1(c2ccc(-c3cccc([N+](=O)[O-])c3)cc2)CC(S(=O)(=O)c2ccc(F)cc2)=C(c2ccc(/C(N)=N\O)cc2)O1 (configuration not stated)
IC50 (Leishmania donovani): 14.1 µM
CC50 at 72 h [1]: > 50 µM
Ratio CC50/IC50 [2]: >8.6
CC50 at 72 h [3]: 11.1 µM
IC50 (Plasmodium falciparum): 5.82 µM
Ratio CC50/IC50 [4]: 0.8

COc1ccc(C2(c3ccccc3)CC(S(=O)(=O)c3ccc(F)cc3)=C(c3ccc(/C(N)=N\O)cc3)O2)cc1 (configuration not stated)
IC50 (Leishmania donovani): > 50 µM
CC50 at 72 h [1]: 29.4 µM
Ratio CC50/IC50 [2]: 7
CC50 at 72 h [3]: 11.3 µM
IC50 (Plasmodium falciparum): 4.17 µM
Ratio CC50/IC50 [4]: <0.2

CC1(Cc2ccccc2)CC(S(=O)(=O)c2ccccc2C(F)(F)F)=C(c2ccc(/C(N)=N\O)cc2)O1 (configuration not stated)
IC50 (Leishmania donovani): 15.5 µM
CC50 at 72 h [1]: 57.5 µM
Ratio CC50/IC50 [2]: <5.7
CC50 at 72 h [3]: 23.5 µM
IC50 (Plasmodium falciparum): > 10 µM
Ratio CC50/IC50 [4]: 1.5

N=C(N)c1ccc(OCCCCCOc2ccc(C(=N)N)cc2)cc1 [PENTAMIDINE]
Ratio CC50/IC50 [4]: 0.1

CC1(c2ccc(-c3ccco3)cc2)CC(S(=O)(=O)c2ccc(F)cc2)=C(c2ccc(/C(N)=N\O)cc2)O1 (configuration not stated)
IC50 (Leishmania donovani): > 25 µM
CC50 at 72 h [1]: 7.01 µM
Ratio CC50/IC50 [2]: <0.7
CC50 at 72 h [3]: 4.56 µM
IC50 (Plasmodium falciparum): > 10 µM
Ratio CC50/IC50 [4]: <0.2

CC1(Cc2ccccc2)CC(S(=O)(=O)c2ccc(F)cc2F)=C(c2ccc(/C(N)=N\O)cc2)O1 (configuration not stated)
IC50 (Leishmania donovani): 32.5 µM
CC50 at 72 h [1]: 90.6 µM
Ratio CC50/IC50 [2]: 11
CC50 at 72 h [3]: 41.5 µM
IC50 (Plasmodium falciparum): 8.21 µM
Ratio CC50/IC50 [4]: 1.3

CCC1(c2ccccc2OC)CC(S(=O)(=O)c2ccc(F)cc2)=C(c2ccc(/C(N)=N\O)cc2)O1 (configuration not stated)
IC50 (Leishmania donovani): 12.4 µM
CC50 at 72 h [1]: 27 µM
Ratio CC50/IC50 [2]: 3.4
CC50 at 72 h [3]: 9.88 µM
IC50 (Plasmodium falciparum): 7.88 µM
Ratio CC50/IC50 [4]: 0.8

CC1(c2ccc(Br)cc2)CC(S(=O)(=O)c2ccc(F)cc2)=C(c2ccc(/C(N)=N\O)cc2)O1 (configuration not stated)
IC50 (Leishmania donovani): 10.8 µM
CC50 at 72 h [1]: 19.2 µM
Ratio CC50/IC50 [2]: <1.9
CC50 at 72 h [3]: 10.5 µM
IC50 (Plasmodium falciparum): > 10 µM
Ratio CC50/IC50 [4]: 1

COc1cccc2c1C(=O)c1c(O)c3c(c(O)c1C2=O)C[C@@](O)(C(=O)CO)C[C@@H]3O[C@H]1C[C@H](N)[C@H](O)[C@H](C)O1 [DOXORUBICIN]
CC50 at 72 h [1]: 0.02 µM
CC50 at 72 h [3]: 0.01 µM

CC1(Cc2ccccc2)CC(S(=O)(=O)c2c(F)cccc2F)=C(c2ccc(/C(N)=N\O)cc2)O1 (configuration not stated)
IC50 (Leishmania donovani): 22.1 µM
CC50 at 72 h [1]: 91.4 µM
Ratio CC50/IC50 [2]: 33.2
CC50 at 72 h [3]: 27 µM
IC50 (Plasmodium falciparum): 2.76 µM
Ratio CC50/IC50 [4]: 1.2

CC1(c2ccc(-c3cccc(/C(N)=N\O)c3)cc2)CC(S(=O)(=O)c2ccc(F)cc2)=C(c2ccc(/C(N)=N\O)cc2)O1 (configuration not stated)
IC50 (Leishmania donovani): > 50 µM
CC50 at 72 h [1]: 19 µM
Ratio CC50/IC50 [2]: 4.4
CC50 at 72 h [3]: 11 µM
IC50 (Plasmodium falciparum): 4.34 µM
Ratio CC50/IC50 [4]: <0.2

CC1(Cc2ccccc2)CC(S(=O)(=O)c2ccccc2F)=C(c2ccc(/C(N)=N\O)cc2)O1 (configuration not stated)
IC50 (Leishmania donovani): 9.16 µM
CC50 at 72 h [1]: 61.7 µM
Ratio CC50/IC50 [2]: <6.2
CC50 at 72 h [3]: 29.1 µM
IC50 (Plasmodium falciparum): > 10 µM
Ratio CC50/IC50 [4]: 3.2

CC1(c2ccccc2)CC(S(=O)(=O)c2ccc(F)cc2)=C(c2ccc(/C(N)=N\O)cc2)O1 (configuration not stated)
IC50 (Leishmania donovani): > 50 µM
CC50 at 72 h [1]: 68.3 µM
Ratio CC50/IC50 [2]: <6.8
CC50 at 72 h [3]: 29.7 µM
IC50 (Plasmodium falciparum): > 10 µM
Ratio CC50/IC50 [4]: <0.6

C[C@H]1c2cccc(O)c2C(=O)C2=C(O)[C@]3(O)C(=O)C(C(N)=O)=C(O)[C@@H](N(C)C)[C@@H]3[C@@H](O)[C@@H]21.O [DOXYCYCLINE]
Ratio CC50/IC50 [2]: 4

CC1(c2ccc(-c3ccccc3C#N)cc2)CC(S(=O)(=O)c2ccc(F)cc2)=C(c2ccc(/C(N)=N\O)cc2)O1 (configuration not stated)
IC50 (Leishmania donovani): 21 µM
CC50 at 72 h [1]: 58.3 µM
Ratio CC50/IC50 [2]: <5.8
CC50 at 72 h [3]: 9.29 µM
IC50 (Plasmodium falciparum): > 10 µM
Ratio CC50/IC50 [4]: 0.4

CC1(Cc2ccccc2)CC(S(=O)(=O)c2cccc(C(F)(F)F)c2)=C(c2ccc(/C(N)=N\O)cc2)O1 (configuration not stated)
IC50 (Leishmania donovani): 11.9 µM
CC50 at 72 h [1]: 33.4 µM
Ratio CC50/IC50 [2]: 5.1
CC50 at 72 h [3]: 14.5 µM
IC50 (Plasmodium falciparum): 6.54 µM
Ratio CC50/IC50 [4]: 1.2

CC1(Cc2ccccc2)CC(S(=O)(=O)c2cccc(F)c2)=C(c2ccc(/C(N)=N\O)cc2)O1 (configuration not stated)
IC50 (Leishmania donovani): 13.1 µM
CC50 at 72 h [1]: 59.6 µM
Ratio CC50/IC50 [2]: 8.3
CC50 at 72 h [3]: 28.3 µM
IC50 (Plasmodium falciparum): 7.16 µM
Ratio CC50/IC50 [4]: 2.2

C[C@@H]1[C@H](O)[C@@H](C)/C=C/C=C/C=C/C=C/C=C/C=C/C=C/[C@H](O[C@@H]2O[C@H](C)[C@@H](O)[C@H](N)[C@@H]2O)C[C@@H]2O[C@](O)(C[C@@H](O)C[C@@H](O)[C@H](O)CC[C@@H](O)C[C@@H](O)CC(=O)O[C@H]1C)C[C@H](O)[C@H]2C(=O)O [AMPHOTERICIN B]
IC50 (Leishmania donovani): 0.15 µM
CC50 at 72 h [3]: 6.91 µM
Ratio CC50/IC50 [4]: 47.1
